The test system of test [1] is Human immunodeficiency virus. Put plainly: Effective concentration required to achieve 50% protection of MT-4 cells against the cytopathic effect of HIV-1 (HTLV-IIIB). It is filed as functional, organism-based. Conditions: Human immunodeficiency virus 1, MT4. The essentials: (§1)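 MT-4 cells at 2.5×10^5 cells/mL infected with 1000 CCID50 of the named HIV strain, then plated at once over a range of compound concentrations. Incubation at 37 °C for 4 days or 5 days. Viable cells read by MTT. EC50 is the concentration giving 50% protection from virus-induced cytopathic effect.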
In general terms: Protection from cytopathic effect is a common read-out in antiviral testing.

Test [2] concerns MT4. Put plainly: Cytotoxic concentration required to reduce the viability of mock-infected MT-4 cells by 50%. It is filed as functional. Conditions: Homo sapiens. The essentials:
(§2)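 Mock-infected MT-4 cells at 2.5×10^5 cells/mL plated with various concentrations of compound, run in parallel with the antiviral assay. Viable cells counted by MTT after 4 days or 5 days at 37 °C. CC50 is the concentration that lowers viability by 50%.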

The test system of test [3] is MT4. The experiment in a line: Selectivity Index measured as the ratio of CC50 to that of EC50 values.
For test [4], the system named is Human immunodeficiency virus. Put plainly: Effective concentration required to achieve 50% protection of MT-4 cells against the cytopathic effect of HIV-1 (HTLV-IIIB strain) and determined on 4th day after virus infection. It is filed as functional, organism-based. To be noted: Human immunodeficiency virus 1, MT4. The procedure, abridged:
as §1

For test [5], the system named is Human immunodeficiency virus. Put plainly: Effective concentration required to achieve 50% protection of MT-4 cells against the cytopathic effect of HIV-1 (HTLV-IIIRF strain) and determined on 4th day after virus infection. The test is classed as functional, organism-based. To be noted: Human immunodeficiency virus 1, MT4. The procedure, abridged:
as §1

For test [6], the system named is Human immunodeficiency virus. The experiment in a line: Effective concentration required to achieve 50% protection of MT-4 cells against the cytopathic effect of HIV-2 ((LAV-2EHO strain) and determined on 4th day after virus infection. The test is classed as functional, organism-based. To be noted: Human immunodeficiency virus 1, MT4. The essentials:
as §1

In test [7] the test system is Human immunodeficiency virus. Put plainly: Effective concentration required to achieve 50% protection of MT-4 cells against the cytopathic effect of HIV-2 (LAV-2ROD strain) and determined on 4th day after virus infection. The test is classed as functional, organism-based. Conditions: Human immunodeficiency virus 1, MT4. The essentials:
as §1

Test [8] concerns Human immunodeficiency virus. Put plainly: Cytotoxic concentration required to reduce the viability of mock-infected MT-4 cells (HIV-1 HTLV-IIIB strain) by 50% was determined on 4th day after virus infection. The test is classed as functional. To be noted: Human immunodeficiency virus 1, MT4. The procedure, abridged: as §2

As usually defined, the EC50 is the concentration needed to bring the measured effect to its halfway point. Read a high EC50 as lower potency in that assay. For orientation: CC50 means the concentration giving 50% cytotoxicity. Read a high CC50 as lower toxicity to the cells. As to `Cc1c(Cl)n(COCCO)c(=O)[nH]c1=O`, the EC50 in test [1] was over 250 µM. The compound also came in with a CC50 with MT4 [2] of over 250 µM.

As to `CCCCSc1c(C)c(=O)[nH]c(=O)n1COCCO`, the midpoint of the response in test [1], the EC50, lay at 130 µM. The compound also showed a half-maximal cytotoxic concentration (CC50) with MT4 [2] of over 250 µM.

In the case of `CCSc1c(C)c(=O)[nH]c(=O)n1COCCO`, in test [1], the EC50 is over 250 µM. Moreover, in the test with MT4 [2], the half-maximal cytotoxic concentration (CC50) was over 250 µM.

For `C#Cc1c(Sc2ccccc2)n(COCCO)c(=O)[nH]c1=O`, the concentration giving a half-maximal response (EC50) in test [1] was over 18 µM. In addition, the CC50 in the test with MT4 [2] is 18 µM. The Selectivity index in the test with MT4 [3] is recorded as under 1.

In the case of `O=c1[nH]c(=O)n(COCCO)c(Sc2ccccc2)c1C=C(c1ccccc1)c1ccccc1`, the 50% effective concentration (EC50) in test [1] is 0.84 µM. Further, in the test with MT4 [2], it took 21 µM to reach half-maximal cytotoxicity (CC50). For the same compound, the Selectivity index with MT4 [3] came to 25.

With `O=C(c1ccccc1)c1c(Sc2ccccc2)n(COCCO)c(=O)[nH]c1=O`, the EC50 in test [1] is over 13 µM. In the test on MT4 [2], this compound came in with a CC50 of 13 µM. Moreover, the Selectivity index in the test with MT4 [3] was under 1.

As for `Cc1c(C(O)c2ccccc2)n(COCCO)c(=O)[nH]c1=O` (centres undefined), the EC50 in test [1] was over 400 µM. Also, the cytotoxic concentration (CC50) in the test on MT4 [2] is 400 µM. Further, the Selectivity index in the test with MT4 [3] was under 1.

In test [1], `CC#Cc1c(C)c(=O)[nH]c(=O)n1COCCO` returned an EC50 of over 250 µM. The compound also had a half-maximal cytotoxic concentration (CC50) with MT4 [2] of over 250 µM.

In the case of `Cc1c(Sc2ccccc2)n(COCCO)c(=O)[nH]c1=O` [HEPT], the EC50 in test [1] was 7 µM; in test [4], 6.5 µM; in test [5], 8.1 µM; in test [6], over 250 µM; in test [7], over 250 µM. Besides, the cytotoxic concentration (CC50) was over 500 µM in test [8] and 740 µM in the test with MT4 [2].

As to `Cc1c(SC2CCCCC2)n(COCCO)c(=O)[nH]c1=O`, the EC50 in test [1] was 8.2 µM; in test [4] it was 7.7 µM; in test [5] it was 7.9 µM; in test [6], over 250 µM; in test [7], over 250 µM. For the same compound, the cytotoxic concentration (CC50) stood at 440 µM in test [8] and 664 µM in the test with MT4 [2]. The Selectivity index with MT4 [3] amounted to 81.

With `Nc1ccn([C@H]2CC[C@@H](CO)O2)c(=O)n1` [ZALCITABINE], in test [1], the 50% effective concentration (EC50) came to 0.3 µM. The compound further registered a cytotoxic concentration (CC50) with MT4 [2] of 40 µM. The Selectivity index with MT4 [3] is recorded as 133.

As for `O=c1[nH]c(=O)n(COCCO)c(Sc2ccccc2)c1Cc1ccccc1`, in test [1], the EC50 was over 23 µM. Besides, the cytotoxic concentration (CC50) with MT4 [2] stood at 23 µM. Besides, the Selectivity index with MT4 [3] is recorded as under 1.

`CSc1c(C)c(=O)[nH]c(=O)n1COCCO` had a half-maximal effective concentration (EC50) in test [1] of over 250 µM. For the same compound, in the test on MT4 [2], the CC50 was over 250 µM.

Consider `Cc1c(Oc2ccccc2)n(COCCO)c(=O)[nH]c1=O`, for which, in test [1], the EC50 was determined as 85 µM. The compound also gave a CC50 in the test on MT4 [2] of 345 µM. Moreover, in the test with MT4 [3], the Selectivity index is listed as 4.1.

`O=c1[nH]c(=O)n(COCCO)c(Sc2ccccc2)c1C#Cc1ccccc1`: the half-maximal effective concentration (EC50) in test [1] was over 3.4 µM. Further, in the test with MT4 [2], the 50% cytotoxic concentration (CC50) was found to be 3.4 µM. The Selectivity index with MT4 [3] is given as under 1.

For the compound `CC(C)C(=O)c1c(Sc2ccccc2)n(COCCO)c(=O)[nH]c1=O`, the concentration giving a half-maximal response (EC50) in test [1] is over 12 µM. This compound returned a CC50 in the test on MT4 [2] of 12 µM. For the same compound, the Selectivity index with MT4 [3] is under 1.

Turning to `Cc1cn([C@H]2C[C@H](N=[N+]=[N-])[C@@H](CO)O2)c(=O)[nH]c1=O` [ZIDOVUDINE], the 50% effective concentration (EC50) in test [1] was 0.016 µM. The compound also gave a 50% cytotoxic concentration (CC50) in the test on MT4 [2] of 20 µM. In addition, the Selectivity index in the test on MT4 [3] came to 1250.

On to `O=c1[nH]c(=O)n(COCCO)c(Sc2ccccc2)c1/C=C/c1ccccc1`, for which, in test [1], the concentration for a half-maximal effect (EC50) was found to be 6 µM. The midpoint of cytotoxicity with MT4 [2], the CC50, lay at 95 µM. Besides, the Selectivity index in the test on MT4 [3] came out at 16.

Regarding `Cc1c(/C=C/c2ccccc2)n(COCCO)c(=O)[nH]c1=O`, the EC50 in test [1] is over 250 µM. In the test on MT4 [2], this compound returned a CC50 of over 250 µM.

In test [1], `Cc1c(C(=O)c2ccccc2)n(COCCO)c(=O)[nH]c1=O` returned an EC50 of over 366 µM. The CC50 in the test on MT4 [2] is 366 µM. For the same compound, the Selectivity index with MT4 [3] is given as under 1.

As for `O=c1[nH]c(=O)n(COCCO)c(Sc2ccccc2)c1I`, the half-maximal effective concentration (EC50) in test [1] is 3.6 µM. In the test with MT4 [2], it took 20 µM to reach half-maximal cytotoxicity (CC50). In addition, the Selectivity index in the test with MT4 [3] amounted to 5.6.

For the compound `C=Cc1c(C)c(=O)[nH]c(=O)n1COCCO`, the half-maximal effective concentration (EC50) in test [1] was over 250 µM. This compound came in with a 50% cytotoxic concentration (CC50) with MT4 [2] of over 250 µM.

Compound `O=c1[nH]c(=O)n(COCCO)c(Sc2ccccc2)c1Sc1ccccc1` showed a 50% effective concentration (EC50) in test [1] of over 21 µM. Further, in the test with MT4 [2], the cytotoxic concentration (CC50) was found to be 21 µM. Moreover, the Selectivity index in the test on MT4 [3] is under 1.

In test [1], `Cc1c(OC2CCCCC2)n(COCCO)c(=O)[nH]c1=O` registered an EC50 of over 400 µM. Besides, it took 400 µM to reach half-maximal cytotoxicity in the test with MT4 [2] (CC50). In the test on MT4 [3], the Selectivity index is under 1.

As for `CC#Cc1c(Sc2ccccc2)n(COCCO)c(=O)[nH]c1=O`, the concentration giving a half-maximal response (EC50) in test [1] is over 19 µM. Also, the CC50 in the test on MT4 [2] turned out to be 19 µM. In addition, the Selectivity index in the test on MT4 [3] was under 1.

In turn, `Nc1ncnc2c1ncn2[C@H]1CC[C@@H](CO)O1` returned an EC50 in test [1] of 6.3 µM. This compound showed a cytotoxic concentration (CC50) in the test with MT4 [2] of 890 µM. In the test on MT4 [3], the Selectivity index was determined as 141.

For `COc1c(C)c(=O)[nH]c(=O)n1COCCO`, the EC50 in test [1] was over 484 µM. The midpoint of cytotoxicity in the test with MT4 [2], the CC50, lay at 484 µM. In the test with MT4 [3], the Selectivity index is under 1.

In test [1], `C=Cc1c(Sc2ccccc2)n(COCCO)c(=O)[nH]c1=O` came in with an EC50 of 1.1 µM. The cytotoxic concentration (CC50) with MT4 [2] turned out to be 76 µM. Also, the Selectivity index in the test with MT4 [3] is given as 69.

As to `C/C=C/c1c(C)c(=O)[nH]c(=O)n1COCCO`, in test [1], the EC50 was over 250 µM. Also, the CC50 with MT4 [2] was over 250 µM.

`Cc1c(Nc2ccccc2)n(COCCO)c(=O)[nH]c1=O` returned an EC50 in test [1] of over 327 µM. This compound had a half-maximal cytotoxic concentration (CC50) in the test with MT4 [2] of 327 µM. Moreover, the Selectivity index in the test with MT4 [3] is under 1.

Regarding `Cc1c(Br)n(COCCO)c(=O)[nH]c1=O`, the half-maximal effective concentration (EC50) in test [1] is over 180 µM. The same compound gave a CC50 in the test on MT4 [2] of 180 µM. The Selectivity index in the test with MT4 [3] is under 1.

In test [1], `Cc1c(NC2CCCCC2)n(COCCO)c(=O)[nH]c1=O` gave an EC50 of over 377 µM. In the test on MT4 [2], this compound came in with a CC50 of 337 µM. For the same compound, the Selectivity index in the test on MT4 [3] was under 1.

As for `Cc1c(C#Cc2ccccc2)n(COCCO)c(=O)[nH]c1=O`, the concentration giving a half-maximal response (EC50) in test [1] is over 14 µM. For the same compound, half-maximal cytotoxicity with MT4 [2] (CC50) was put at 14 µM. Besides, the Selectivity index in the test on MT4 [3] is listed as under 1.

As for `Cc1c(SC(C)(C)C)n(COCCO)c(=O)[nH]c1=O`, the concentration giving a half-maximal response (EC50) in test [1] is over 366 µM. In the test on MT4 [2], this compound gave a CC50 of 366 µM. In addition, the Selectivity index in the test on MT4 [3] is given as under 1.

Take `Cc1c(Cc2ccccc2)n(COCCO)c(=O)[nH]c1=O`: in test [1], the EC50 was 23 µM. Moreover, half-maximal cytotoxicity in the test with MT4 [2] (CC50) was put at 352 µM. Also, the Selectivity index in the test on MT4 [3] came to 15.

In the case of `C#Cc1c(C)c(=O)[nH]c(=O)n1COCCO`, the concentration giving a half-maximal response (EC50) in test [1] is over 5.5 µM. In addition, in the test with MT4 [2], the 50% cytotoxic concentration (CC50) came to 5.5 µM. In the test with MT4 [3], the Selectivity index is given as under 1.

(Values after ChEMBL document CHEMBL1125739, “A new class of HIV-1-specific 6-substituted acyclouridine derivatives: synthesis and anti-HIV-1 activity of 5- or 6-substituted analogues of 1-[(2-hydroxyethoxy)methyl]-6-(phenylthio)thymine (HEPT)” (J Med Chem, 1991).)
